Experimental data reported in the EternaBench riboswitch data.

Tested on: MS2 coat protein
Assay: apparent Kd, MS2 coat protein; higher = weaker binding; RNA-MaP array
Procedure, shortened: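 Fluorescently labeled MS2 coat protein, from 1.5 nM to 3 μM, was incubated at room temperature with designed RNAs transcribed on an Illumina sequencing chip from sequenced DNA templates. Times ran from 0.8–1.5 h at the lowest concentrations to 10–20 min at the highest, in Tris-HCl pH 7.5 buffer with KCl, MgCl2, BSA, DTT, tRNA and Tween20, with or without input ligand. Each apparent Kd is the median of per-cluster binding-curve fits, and designs with fewer than 10 measured clusters were excluded.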

[1] = designed as: ON switch for flavin mononucleotide, no ligand
[2] = ligand present: flavin mononucleotide, designed as: ON switch for flavin mononucleotide
[3] = designed as: OFF switch for flavin mononucleotide, no ligand
[4] = ligand present: flavin mononucleotide, designed as: OFF switch for flavin mononucleotide
[5] = designed as: ON switch for tryptophan, no ligand
[6] = ligand present: tryptophan, designed as: ON switch for tryptophan
[7] = designed as: OFF switch for tryptophan, no ligand
[8] = ligand present: tryptophan, designed as: OFF switch for tryptophan

Sequence | apparent Kd [3] | apparent Kd [4] | other results
ACUGUACUGGGAGGAUAUGGAGAGUUACCGUAAAUAAUCUACUAGACAUGAGGAUCACCCAUGUUCCAGAAGGCCCCAUGGACC |  |  | apparent Kd [1]: 14.9 nM; apparent Kd [2]: 10.4 nM
CUCGUGUGAGGAUAUUGAUCACAGGUCACGGUGCAGGAAUACAAGAAGGCACAUGAGGAUCACCCAUGUAACCG | 15.7 nM | 45 nM | 
CCACGACUAGGAUAUACCUAUGUUCACUCGUGAUCAAGGACACAUGAGGAUCACCCAUGUAGAAGGAGUCGCUA | 8.84 nM | 10.6 nM | 
UUGCAACAAACAGGAUAUACGCGGACUUCACGGGUAGAAGGGUUCGACCAGGAGAUAUCCCACAUGAGGAUCACCCAUGUCGUC | 163 nM | 130 nM | 
GAUCGUUGGGUAAGGAUAUAAGUUUAUUGCUUGGGUUAGAAGGUACAUGAGGAUCACCCAUGUAGGUGAGUCAC | 76.2 nM | 61.8 nM | 
UCCGGUGACCUAGGAUAUCGUUCAACUAACAUGAGGAUCACCCAUGUGGUCUGUUUUAUGCCUGUCGAGAAGGAGGUGGAUAAG | 64.2 nM | 55.6 nM | 
AAUUGUCGAGCAGGAUAUAGCUGACAGGAUAUUCAACUAACGACAUGAGGAUCACCCAUGUGUGGCUAGAAGGGCUUCAAGGCA |  |  | apparent Kd [1]: 15.2 nM; apparent Kd [2]: 11.5 nM
GACCUGUUAGGAUAUCGAAGGAGUCAAUACCAAGUGAGACACGAGAAGGAACAUGAGGAUCACCCAUGUGAACC | 11.4 nM | 15.7 nM | 
UUCUAUGUGACAGGAUAUAGACUCCACCAGUUUCUAGAAGGGUCACAGACGGAUCUUUAUUUGUCACAUGAGGAUCACCCAUGU |  |  | apparent Kd [1]: 28.7 nM; apparent Kd [2]: 9.71 nM
GAUCGACAUGAGGAUCACCCAUGUGAGGAUAUACCGCGGACUCCGUCUGCAUGUUAGGGUAGAAGGCACCGAGC | 14.1 nM | 13.1 nM | 
CCAGGACAUGAGGAUCACCCAUGUCAACAUCAAAUAAGCGCGUAGGAUAUCAAUACUGAAAGCUUUGAGAAGGACGAGAGGGUA |  |  | apparent Kd [1]: 22.8 nM; apparent Kd [2]: 17.8 nM
AGUCACAUGAGGAUCACCCAUGUGCCAGAACGAGGACCGGUACGGCCGCCACUCGAGGCGUCCGUCGACAAUAAUGUGAACUGCA |  |  | apparent Kd [5]: 10.7 nM; apparent Kd [6]: 12.1 nM
CUCGGAACAAUCGAUACCAGUUCUCAUGGAUUGCAGCAGUACAUGAGGAUCACCCAUGUAAACCCUUGGCAGCGAAGAACAAGAC |  |  | apparent Kd (designed as: OFF switch for theophylline, no ligand): 32.7 nM; apparent Kd (ligand present: theophylline, designed as: OFF switch for theophylline): 55.3 nM
UCCGGACGUUCGGCCGCCACUAAUUUACAUGAGGAUCACCCAUGUGCCAGUGGUCCGCAGAGUAAUAGGACCGGGAACCUUGGCU |  |  | apparent Kd [7]: 25.9 nM; apparent Kd [8]: 29.2 nM
AAGUACUUUGAGAAGGACCUCUCGAACAUGAGGAUCACCCAUGUCACGGAGUACCCGAUCGGCUGGUAGGAUAUCAUGGUACCG |  |  | apparent Kd [1]: 9.89 nM; apparent Kd [2]: 8.15 nM
AUCGGCAGAAAAGAUACCAGAGUAAUACACAACAUGAGGAUCACCCAUGUACGGACAAUCCUCCCUUGGCAGCUUGUAACAGUAU |  |  | apparent Kd (designed as: ON switch for theophylline, no ligand): 47.8 nM; apparent Kd (ligand present: theophylline, designed as: ON switch for theophylline): 26.9 nM
GUAUUACGGACGGCCGCCACUGUGGGACAUGAGGAUCACCCAUGUGGCGCUACUUACAAGUGCGACAGGACCGGGUCAUGGUUUG |  |  | apparent Kd [5]: 811 nM; apparent Kd [6]: 301 nM
GAAUAAAAUAUAAUAAGAAAACAUGAGGAUCACCCAUGUACAAGAAGGGAGAAACUUAACAUAACUCAGGAUAUUGUUAUAUCA |  |  | apparent Kd [1]: 28.9 nM; apparent Kd [2]: 22.2 nM
UAUAACGAAAGAGGAUAUAUCGGCCGUCUACGGAUAGAAGGCUUUCGCUAUGGCACUGAUGAUCUACAUGAGGAUCACCCAUGU | 7.91 nM | 7.19 nM | 
CACAUGAGGAUCACCCAUGUGUGGUGGGUGGUGCAACAUUGUAAGGAUAUAAUGGACGUCGGCCCUUAGAAGGUACAUUGUACG | 139 nM | 110 nM | 
CGAAGACAUGAGGAUCACCCAUGUAAGGAUAUUCAAAGAGCGCACCUGAAUGCCCUAUGAAGAAGGUACCGGGC | 69.9 nM | 52.1 nM | 
UAGACCGAAGGAUAUACAUGAGGAUCACCCAUGUCAAGGACAUACCCACGAAAGGCACGUAGAAGGUCGGCAUA | 18.2 nM | 33.1 nM | 
AACUGAAGCACCUUAUGCGGCGGCAAAACCCGAGGACCGGUACGGCCGCCACUCGAGUCGCAACAUGAGGAUCACCCAUGUGUAU |  |  | apparent Kd [7]: 51.3 nM; apparent Kd [8]: 117 nM
AUGCUGUGAGGAUAUCAGUCCCAGAAAAGCUGGCCGCUGACUGAGAAGGCACAUGAGGAUCACCCAUGUUCAAC | 10.2 nM | 15.7 nM | 
